Laboratory results: PMC9989852 (Food and chemical toxicology : an international journal …, 2022)
Where two headings read alike, the source gives them in different places.

Legend:
B6C3F1 mice [1] = test: Organ weights and body weight after 28-day dermal exposure; type: in vivo; details: 0.5%, 28 days
spleen = test: Spleen phenotyping by flow cytometry after 28-day dermal exposure; type: in vivo, B6C3F1 mice; details: 0.5%, 28 days
Procedure, shortened: (§1)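 Female B6C3F1 mice (5/group) received 25 μl/ear daily to the dorsal ears in acetone. About 24 h after the last dose, tissues went into RPMI: both auricular dLNs, half spleen and one ear pinna. Single-cell suspensions were acquired on an LSR II, with populations gated per supplemental strategy and FMO gating controls. Results are mean ± SE, n=5, by one-way ANOVA.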

ear pinna [2] = test: Skin; type: in vivo, B6C3F1 mice; details: 0.5%, dermal, 28 days
Procedure, shortened: as §1

[3] = ref ATSDR, 2021; cited from earlier work
kidney, spleen = test: Kidney and spleen histopathology after 28-day dermal exposure; type: in vivo, B6C3F1 mice; details: 0.5%, 28 days
Procedure, shortened: (§2)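 Female B6C3F1 mice (5/group) received 25 μl/ear on the dorsal ear surfaces daily, with acetone as vehicle. Tissues were formalin-fixed about 24 h after the last dose: liver remainder, half spleen, right kidney and half ear pinna. Sections were paraffin-embedded, cut at 5 μm and stained with H&E. A veterinary pathologist read them per STP guideline and graded 1 (minimal) to 5 (severe) by extent.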

[4] = PFAS concentration in pooled urine; type: in vivo, B6C3F1 mice; details: B6C3F1, mouse, urine, topical, 0.5 % w/v
Procedure, shortened: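 Urine was caught in a weigh boat as it was excreted during CO2 euthanasia, about 24 h after the final daily ear dose (25 μl/ear, acetone vehicle; female B6C3F1 mice). The 5 mice per group were pooled, with variable volume. Samples underwent solid-phase extraction and LC/MS/MS, as linear isomer for short-chain analytes and linear plus branched for the comparator. Each group gave a single value without statistics.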

liver (caudate) = test: Liver gene expression; type: in vivo, B6C3F1 mice; details: 0.5%, dermal, 28 days
Procedure, shortened: (§3)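 Dosing was daily topical to both dorsal ears (25 μl/ear, acetone vehicle) in female B6C3F1 mice. Liver caudate lobe or half ear pinna was stored in RNAlater and homogenized in RLT buffer. RNA was isolated on RNeasy columns with DNase, and 1–2 μg was reverse-transcribed. TaqMan real-time PCR was read as 2−ΔΔCT vs vehicle, normalized to β-actin. Statistics: ANOVA/Dunnett's, or Kruskal-Wallis/Dunn's for unequal variance.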

ear pinna [5] = test: Skin; type: in vivo, B6C3F1 mice; details: 0.5%, dermal, 28 days; remark: listed apart in the source
Procedure, shortened: as §3

skin [6] = details: concentrations up to 2%; ref Shane et al., 2020; cited from earlier work
[7] = system: auricular draining lymph nodes (dLNs); test: Draining lymph node phenotyping by flow cytometry after 28-day dermal exposure; type: in vivo, B6C3F1 mice; details: 0.5%, 28 days
Procedure, shortened: as §1

skin [8] = test: Irritation at the site of dermal application; type: in vivo, B6C3F1 mice; details: 0.5%, 28 days
B6C3F1 mice [9] = test: Serum chemistries after 28-day dermal exposure; type: in vivo; details: 28 days
Procedure, shortened: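 Female B6C3F1 mice received daily dorsal ear application (25 μl/ear, acetone vehicle). About 24 h after the last dose, blood was taken by cardiac puncture. Serum was separated by centrifugation and stored at −20 °C. ALKP, BUN, glucose and cholesterol were read on a Catalyst DX analyzer. Data are mean ± SE of 4–5 mice, ANOVA with Dunnett's; ALKP was also tested by linear regression (p < 0.05).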

[10] = PFAS concentration in serum; type: in vivo, B6C3F1 mice; details: 0.5%, dermal, 28 days
Procedure, shortened: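 Serum came by cardiac puncture about 24 h after the final daily ear dose (25 μl/ear, acetone vehicle; female B6C3F1 mice). Samples underwent solid-phase extraction and LC/MS/MS. Short-chain analytes were quantified as linear isomer only; the legacy comparator was quantified as linear plus branched. Data are mean ± SE of 4–5 mice, one-way ANOVA with Dunnett's vs vehicle.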

liver = test: Liver histopathology after 28-day dermal exposure; type: in vivo, B6C3F1 mice; details: 0.5%, 28 days
Procedure, shortened: as §2

B6C3F1 mice [11] = details: dermal exposure; Supplemental Table 8; ref Weatherly et al., 2021; cited from earlier work

With `O=C(O)C(F)(F)C(F)(F)C(F)(F)C(F)(F)C(F)(F)C(F)(F)C(F)(F)F` [PFOA, perfluorooctanoic acid, reference compound] the body weight (B6C3F1 mice [1]) was “significant decrease”, the “kidney weight (% body weight), increase” value (B6C3F1 mice [1]) was 8% and the “liver weight (% body weight), increase” value (B6C3F1 mice [1]) was 120%. The “spleen weight (% body weight), decrease” value (B6C3F1 mice [1]) was 41%, the “thymus weight (% body weight), decrease” value (B6C3F1 mice [1]) was 71% and the “spleen MFI of MHCII on B-cells” value (spleen) was “decrease”. The “spleen MFI of MHCII on DCs” value (spleen) was “decrease”, the “spleen frequency of CD4^+ T-cells” value (spleen) was “increase” and the “spleen frequency of CD8^+ T-cells” value (spleen) was “increase”. The “spleen frequency of CD11b + Ly6C + cells” value (spleen) was “decrease”, the “spleen frequency of CD11b + Ly6C− cells” value (spleen) was “decrease” and the “spleen frequency of CD11b + cells” value (spleen) was “decrease”. For the same compound, the “spleen frequency of NK cells” value (spleen) was “decrease”, the “spleen frequency of neutrophils” value (spleen) was “increase” and the “spleen number of B-cells” value (spleen) was “significant decrease”. For the same compound, the “spleen number of CD4^+ T-cells” value (spleen) was “significant decrease”, the “spleen number of CD11b + Ly6C + cells” value (spleen) was “significant decrease” and the “spleen number of CD11b + Ly6C− cells” value (spleen) was “significant decrease”. The “spleen number of CD11b + cells” value (spleen) was “significant decrease”, the “spleen number of NK cells” value (spleen) was “significant decrease” and the “spleen number of eosinophils” value (spleen) was “significant decrease”. The “spleen number of total DCs” value (spleen) was “significant decrease”, the “spleen total cell number” value (spleen) was “significant decrease” and the “skin CD11b + F4/80+ DCs, frequency and cell number” value (ear pinna [2]) was “significantly decreased”. The “skin CD11b− F4/80 DCs, frequency and cell number” value (ear pinna [2]) was “significantly decreased”, the “skin CD11b− F/480+ DCs, frequency and cell number” value (ear pinna [2]) was “significantly decreased” and the “skin CD45^+ cells, frequency and cell number” value (ear pinna [2]) was “significantly decreased”. For the same compound, the “skin eosinophils, frequency and cell number” value (ear pinna [2]) was “significantly decreased”, the “skin total DCs, frequency and cell number” value (ear pinna [2]) was “significantly decreased” and the half-life in humans [3] was 2.1–10.1 years. For the same compound, the “spleen decreased lymphocyte cellularity, mild (incidence)” value (kidney, spleen) was 2/5, the concentration at 24 h [4] was 260 µg/mL and the “liver Cd36 gene expression, increase” value (liver (caudate)) was 12.2 fold. The “liver Ehhadh gene expression, increase” value (liver (caudate)) was 57.7 fold, the “liver Lpl gene expression, increase” value (liver (caudate)) was 13.1 fold and the “liver Pparδ gene expression” value (liver (caudate)) was “decrease”. For the same compound, the “liver Serpine1 gene expression, increase” value (liver (caudate)) was 10.5 fold, the “skin Flg gene expression” value (ear pinna [5]) was “increased” and the “skin Pparγ gene expression” value (ear pinna [5]) was “significant decrease”. For the same compound, the “skin Pparδ gene expression” value (ear pinna [5]) was “slight significant increase”, the “skin Serpine1 gene expression” value (ear pinna [5]) was “significant increase” and the “signs of skin irritation” value (skin [6]) was “did not show any signs of irritation”. The “dLN B-cells” value [7] was “no B-cell changes”, the “dLN CD4^+ T-cells, cell number and frequency” value [7] was “decreased” and the “dLN MHCII MFI on B-cells” value [7] was “decrease”. For the same compound, the “dLN eosinophil cell number” value [7] was “decrease”, the “total dLN cellularity” value [7] was “neither PFOA (Supplemental Table 3) nor PFBA (Supplemental Table 9) induced changes” and the “irritation at the site of application” value (skin [8]) was “no irritation”. The “serum ALKP, increase” value (B6C3F1 mice [9]; 0.5%) was 112%, the “serum BUN” value (B6C3F1 mice [9]; 0.5%) was “No change” and the serum cholesterol (B6C3F1 mice [9]; 0.5%) was “No change”. For the same compound, the “serum glucose, decrease” value (B6C3F1 mice [9]; 0.5%) was 44%, the “serum alanine aminotransferase (ALT)” value (B6C3F1 mice [9]; any concentration, data not shown) was “No change” and the “PFAS serum concentration vs vehicle” value [10] was “significant increase”. For the same compound, the “liver hepatocellular hypertrophy (diffuse), marked (incidence)” value (liver) was 5/5.

In the case of `O=C(O)C(F)(F)C(F)(F)C(F)(F)F` [PFBA, heptafluorobutyric acid], the serum cholesterol (B6C3F1 mice [11]) is given as “elevated cholesterol” and the serum glucose levels (B6C3F1 mice [11]) is given as “increase in glucose levels”.
